Assay [1] concerns Candida albicans. The assay can be described thus: Antifungal activity against Candida albicans ATCC 10231 after 48 hrs by CLSI M27-A2 method. Format: functional. The note with it: ATCC 10231, 48 h. The procedure, abridged:
(§1)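 Broth microdilution per CLSI M27-A2 in RPMI-1640, with twofold dilutions giving final 250–0.98 µg/mL. The inoculum was modified to 1–5 × 10⁴ CFU/mL instead of 1–5 × 10³, with ketoconazole and amphotericin B as positive controls. MIC was the lowest concentration giving total growth inhibition, read visually. Strains were grown on Sabouraud-chloramphenicol agar for 24 h at 37 °C.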

Assay [2] concerns Candida albicans. The assay can be described thus: Antifungal activity against Candida albicans C 125-2000 after 48 hrs by CLSI M27-A2 method. Format: functional. The procedure, abridged: as §1
Assay [3] relates to Candida albicans. The assay can be described thus: Antifungal activity against Candida albicans C 126-2000 after 48 hrs by CLSI M27-A2 method. Format: functional. The procedure, abridged:
as §1

Assay [4] has as its system Candida albicans. The assay can be described thus: Antifungal activity against Candida albicans C 127-2000 after 48 hrs by CLSI M27-A2 method. Format: functional. The procedure, abridged: as §1
For assay [5], the system named is Candida albicans. The assay can be described thus: Antifungal activity against Candida albicans C 128-2000 after 48 hrs by CLSI M27-A2 method. Format: functional. The procedure, abridged:
as §1

For assay [6], the system named is Candida albicans. The assay can be described thus: Antifungal activity against Candida albicans C 129-2000 after 48 hrs by CLSI M27-A2 method. It is filed as functional. The procedure, abridged:
as §1

For assay [7], the system named is Candida albicans. Description: Antifungal activity against Candida albicans C 130-2000 after 48 hrs by CLSI M27-A2 method. It is filed as functional. The procedure, abridged:
as §1

Another assay deals with Nakaseomyces glabratus. The assay can be described thus: Antifungal activity against Candida glabrata C 115-2000 after 48 hrs by CLSI M27-A2 method. Format: functional. The procedure, abridged: as §1
For a further assay, the system named is Candida parapsilosis. The assay can be described thus: Antifungal activity against Candida parapsilosis C 124-2000 after 48 hrs by CLSI M27-A2 method. It is filed as functional. The note with it: Lodderomyces parapsilosis. The procedure, abridged:
as §1

Another assay deals with Clavispora lusitaniae. The assay can be described thus: Antifungal activity against Candida lusitaniae C 131-2000 after 48 hrs by CLSI M27-A2 method. Format: functional. The procedure, abridged: as §1
The test system of a further assay is Torulaspora delbrueckii. Description: Antifungal activity against Candida coliculosa C 122-2000 after 48 hrs by CLSI M27-A2 method. Format: functional. The procedure, abridged:
as §1

Another assay has as its system Pichia kudriavzevii. Description: Antifungal activity against Candida krusei C 117-2000 after 48 hrs by CLSI M27-A2 method. It is filed as functional. The procedure, abridged:
as §1

In another assay the test system is Kluyveromyces marxianus. The assay can be described thus: Antifungal activity against Candida kefyr C 123-2000 after 48 hrs by CLSI M27-A2 method. Format: functional. The procedure, abridged:
as §1

The next assay has as its system Candida tropicalis. Description: Antifungal activity against Candida tropicalis C 137-1997 after 48 hrs by CLSI M27-A2 method. It is filed as functional. The procedure, abridged: as §1
For assay [8], the system named is Candida albicans. The assay can be described thus: Antifungal activity against Candida albicans ATCC 10231 within 90 mins by time-to-kill study. It is filed as functional, organism-based. The procedure, abridged: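 C. albicans ATCC 10231 (2–2.5 × 10⁴ CFU/mL) in 5 mL RPMI-1640 was exposed to 1× MFC of compound at 37 °C with agitation. 10 µL samples taken at 0, 30, 60, 90 and 120 min, and at 4, 8, 12 and 24 h, were plated on drug-free SDA and colonies counted after 24–48 h at 37 °C. Run in duplicate.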

Assay [9] deals with Candida albicans. The assay can be described thus: Antifungal activity against Candida albicans ATCC 10231 after 24 hrs by CLSI M27-A2 method. It is filed as functional. The following applies: ATCC 10231, 24 h. The procedure, abridged: as §1
The subject of assay [10] is Candida albicans. Description: Antifungal activity against Candida albicans ATCC 10231 pre-incubated for 1 day analysed after 24 hrs by CLSI M27-A2 method. Format: functional. The procedure, abridged: (§2)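 Twofold maleimide dilutions (1000–0.98 µg/mL) in complete M27-A2 medium without inoculum were held at 37 °C, with one plate row filled on each of 7 consecutive days to give 0–7 days of pre-incubation. All wells were then inoculated with C. albicans ATCC 10231 at 1–5 × 10⁴ CFU/mL and incubated for 24 h at 37 °C. MIC was read per row, in duplicate.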

Assay [11] deals with Candida albicans. The assay can be described thus: Antifungal activity against Candida albicans ATCC 10231 pre-incubated for 2 days analysed after 24 hrs by CLSI M27-A2 method. Format: functional. The procedure, abridged: as §2
Assay [12] concerns Candida albicans. Description: Antifungal activity against Candida albicans ATCC 10231 pre-incubated for 3 days analysed after 24 hrs by CLSI M27-A2 method. It is filed as functional. The procedure, abridged: as §2
Assay [13] deals with Candida albicans. Description: Antifungal activity against Candida albicans ATCC 10231 pre-incubated for 4 days analysed after 24 hrs by CLSI M27-A2 method. It is filed as functional. The procedure, abridged:
as §2

The test system of assay [14] is Candida albicans. The assay can be described thus: Antifungal activity against Candida albicans ATCC 10231 pre-incubated for 5 days analysed after 24 hrs by CLSI M27-A2 method. Format: functional. The procedure, abridged:
as §2

Assay [15] has as its system Candida albicans. The assay can be described thus: Antifungal activity against Candida albicans ATCC 10231 pre-incubated for 6 days analysed after 24 hrs by CLSI M27-A2 method. Format: functional. The procedure, abridged:
as §2

Assay [16] relates to Candida albicans. The assay can be described thus: Antifungal activity against Candida albicans ATCC 10231 preincubated for 7 days analysed after 24 hrs by CLSI M27-A2 method. It is filed as functional. The procedure, abridged:
as §2

SMILES strings stand for the structures. Converted amounts (≈) assume the structure as drawn. The source made the active and inactive calls. The rule behind the calls is not given here.

Among the data in ChEMBL document CHEMBL1143889, “N-Phenyl and N-phenylalkyl-maleimides acting against Candida spp.: time-to-kill, stability, interaction with maleamic acids” (2008) are MIC, MFC and Activity values, retold here.

With `CC(=O)N1CCN(c2ccc(OCC3COC(Cn4ccnc4)(c4ccc(Cl)cc4Cl)O3)cc2)CC1` (centres undefined) [KETOCONAZOLE], the MIC is 0.5 µg/mL (≈ 0.941 µM) against Candida albicans [1]; 6.25 µg/mL (≈ 11.8 µM) against Candida albicans [2]; 1.56 µg/mL (≈ 2.94 µM) in the assay with Candida albicans [3]; 6.25 µg/mL (≈ 11.8 µM) in the assay with Candida albicans [4]; 6.25 µg/mL (≈ 11.8 µM) against Candida albicans [5]; 12.5 µg/mL (≈ 23.5 µM) against Candida albicans [6]. For the same molecule, the minimum inhibitory concentration (MIC) came to 6.25 µg/mL (≈ 11.8 µM) against Candida albicans [7]; 1.56 µg/mL (≈ 2.94 µM) with Nakaseomyces glabratus; 0.78 µg/mL (≈ 1.47 µM) with Candida parapsilosis; 25 µg/mL (≈ 47 µM) in the assay on Clavispora lusitaniae; 0.78 µg/mL (≈ 1.47 µM) in the assay with Torulaspora delbrueckii; 50 µg/mL (≈ 94.1 µM) in the assay with Pichia kudriavzevii. Also, the figures for the MIC in the assay with Kluyveromyces marxianus and in the assay with Candida tropicalis were 0.78 µg/mL (≈ 1.47 µM) and 0.12 µg/mL (≈ 0.226 µM), respectively.

`O=C1C=CC(=O)N1c1ccccc1`: the minimum fungicidal concentration (MFC) in the assay with Candida albicans [1] was 7.8 µg/mL (≈ 45 µM); against Candida albicans [2], 1.95 µg/mL (≈ 11.3 µM); against Candida albicans [3] it was 3.9 µg/mL (≈ 22.5 µM); against Candida albicans [4], 1.95 µg/mL (≈ 11.3 µM); against Candida albicans [5], 3.9 µg/mL (≈ 22.5 µM); against Candida albicans [6] it was 1.95 µg/mL (≈ 11.3 µM). In addition, the MFC came to 1.95 µg/mL (≈ 11.3 µM) in the assay with Candida albicans [7]; 3.9 µg/mL (≈ 22.5 µM) in the assay on Nakaseomyces glabratus; 3.9 µg/mL (≈ 22.5 µM) in the assay on Candida parapsilosis; 7.8 µg/mL (≈ 45 µM) against Clavispora lusitaniae; 3.9 µg/mL (≈ 22.5 µM) in the assay with Torulaspora delbrueckii; 1.95 µg/mL (≈ 11.3 µM) against Pichia kudriavzevii. Also, the figures for the MFC against Kluyveromyces marxianus and against Candida tropicalis were 3.9 µg/mL (≈ 22.5 µM) and 15.8 µg/mL (≈ 91 µM), respectively. The MIC against Candida albicans [1] is 3.9 µg/mL (≈ 22.5 µM); against Candida albicans [2], 0.48 µg/mL (≈ 2.77 µM); with Candida albicans [3] it was 0.97 µg/mL (≈ 5.6 µM); against Candida albicans [4] it was 0.97 µg/mL (≈ 5.6 µM); in the assay with Candida albicans [5], 0.97 µg/mL (≈ 5.6 µM); in the assay on Candida albicans [6], 0.48 µg/mL (≈ 2.77 µM). Moreover, the MIC in the assay with Candida albicans [7] came out at 0.48 µg/mL (≈ 2.77 µM); in the assay with Nakaseomyces glabratus it was 1.95 µg/mL (≈ 11.3 µM); against Candida parapsilosis, 1.95 µg/mL (≈ 11.3 µM); against Clavispora lusitaniae, 3.9 µg/mL (≈ 22.5 µM); against Torulaspora delbrueckii it was 1.95 µg/mL (≈ 11.3 µM); with Pichia kudriavzevii, 1.95 µg/mL (≈ 11.3 µM). The minimal inhibitory concentration (MIC) with Kluyveromyces marxianus amounted to 1.95 µg/mL (≈ 11.3 µM); against Candida tropicalis, 7.81 µg/mL (≈ 45.1 µM); with Candida albicans [9], 3.9 µg/mL (≈ 22.5 µM); in the assay with Candida albicans [10] it was 3.9 µg/mL (≈ 22.5 µM); in the assay on Candida albicans [11], 3.9 µg/mL (≈ 22.5 µM); against Candida albicans [12], 7.8 µg/mL (≈ 45 µM). The minimal inhibitory concentration (MIC) with Candida albicans [13] was found to be 15.8 µg/mL (≈ 91 µM); in the assay on Candida albicans [14], 62.5 µg/mL (≈ 361 µM); with Candida albicans [15], 125 µg/mL (≈ 722 µM); against Candida albicans [16], 500 µg/mL (≈ 2890 µM). The outcome in the assay on Candida albicans [8] was Active.

Take `O=C(O)/C=C\C(=O)NCCCc1ccccc1`: the minimal inhibitory concentration (MIC) against Candida albicans [1], against Candida albicans [2], with Candida albicans [3], in the assay on Candida albicans [4], in the assay with Candida albicans [5] and in the assay with Candida albicans [6] was above 250 µg/mL in each case. The minimum inhibitory concentration (MIC) against Candida albicans [7], with Nakaseomyces glabratus, in the assay on Candida parapsilosis, in the assay with Clavispora lusitaniae, in the assay with Torulaspora delbrueckii and with Pichia kudriavzevii was above 250 µg/mL each time. In addition, the minimal inhibitory concentration (MIC) with Kluyveromyces marxianus and in the assay on Candida tropicalis was above 250 µg/mL in each case.

As for `O=C(O)/C=C\C(=O)NCCc1ccccc1`, the minimum inhibitory concentration (MIC) with Candida albicans [1], in the assay with Candida albicans [2], against Candida albicans [3], against Candida albicans [4], in the assay on Candida albicans [5] and in the assay on Candida albicans [6] was above 250 µg/mL each time. The MIC in the assay with Candida albicans [7], with Nakaseomyces glabratus, in the assay with Candida parapsilosis, with Clavispora lusitaniae, in the assay on Torulaspora delbrueckii and against Pichia kudriavzevii was above 250 µg/mL throughout. Further, the minimal inhibitory concentration (MIC) in the assay with Kluyveromyces marxianus and against Candida tropicalis was above 250 µg/mL in each case.
